Test results taken from ChEMBL document CHEMBL3994646, “Structure-based design and SAR development of 5,6-dihydroimidazolo[1,5-f]pteridine derivatives as novel Polo-like kinase-1 inhibitors” (Bioorg Med Chem Lett, 2017).
pEC50, pIC50: −log10 of the molar value. One block for each compound: values may come before it.

Assays:
HT-29 [1] = assay: Antiproliferative activity against human HT-29 cells after 72 hrs by CellTiter-Glo assay; details: HT-29, 72 h
Cytochrome P450 3A4 = Cytochrome P450 3A4 (Homo sapiens, UniProt P08684); assay: Inhibition of CYP3A4 (unknown origin); type: ADME
[2] = Oral bioavailability in rat; type: ADME, organism-based; details: in vivo
Outline: (§1)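 Rats dosed at about 1.0 mg/kg IV in 30% β-cyclodextrin in 0.05 M MSA, pH 3, and about 5.0 mg/kg orally in 0.5% methylcellulose. Clearance from the IV arm; oral bioavailability from comparison of the two routes.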

[3] = Clearance in rat; type: ADME; details: in vivo; outline: as §1
Cytochrome P450 2C8 = target: T1, Cytochrome P450 2C8 (Homo sapiens, UniProt P10632); assay: Inhibition of CYP2C8 (unknown origin); type: ADME
T1 sequence (P10632 whole entry): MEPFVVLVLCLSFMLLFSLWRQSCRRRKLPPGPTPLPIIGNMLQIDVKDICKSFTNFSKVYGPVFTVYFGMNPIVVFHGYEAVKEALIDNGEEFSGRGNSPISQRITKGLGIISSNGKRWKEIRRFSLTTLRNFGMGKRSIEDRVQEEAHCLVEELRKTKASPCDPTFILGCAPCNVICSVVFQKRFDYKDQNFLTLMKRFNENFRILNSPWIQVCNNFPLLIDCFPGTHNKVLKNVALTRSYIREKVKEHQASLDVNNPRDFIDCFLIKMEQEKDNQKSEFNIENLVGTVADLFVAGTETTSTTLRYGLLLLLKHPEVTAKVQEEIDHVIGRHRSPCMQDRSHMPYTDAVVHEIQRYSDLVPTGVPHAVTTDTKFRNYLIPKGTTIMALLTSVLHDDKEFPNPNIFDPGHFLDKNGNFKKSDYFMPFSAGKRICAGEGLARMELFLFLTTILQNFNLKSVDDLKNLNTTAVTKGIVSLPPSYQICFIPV

hERG (KCNH2) = hERG (KCNH2) (Homo sapiens, UniProt Q12809); assay: Inhibition of human ERG at 10 uM relative to control
[4] = Inhibition of CYP450 (unknown origin); type: ADME; details: human
[5] = AUC (0 to t) in mouse at 1 mg/kg, iv; type: ADME, organism-based; details: in vivo
Outline: (§2)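 Female mice dosed intravenously at 1 mg/kg. Plasma concentration–time data used to derive Cmax, T1/2, MRT, AUC0-t, extrapolated AUC, clearance and steady-state volume of distribution.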

[6] = Mean residence time in mouse at 1 mg/kg, iv; type: ADME, organism-based; details: in vivo; outline: as §2
[7] = Half life in mouse at 1 mg/kg, iv; type: ADME, organism-based; details: in vivo; outline: as §2
[8] = Mean residence time in mouse at 5 mg/kg, po; type: ADME, organism-based; details: in vivo
Outline: (§3)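 Female mice given 5 mg/kg orally. Oral exposure (Cmax, Tmax, T1/2, MRT, AUC0-t, extrapolated AUC) measured, and bioavailability taken relative to the 1 mg/kg IV arm.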

[9] = AUC (0 to t) in mouse at 5 mg/kg, po; type: ADME, organism-based; details: in vivo; outline: as §3
[10] = Cmax in mouse at 5 mg/kg, po; type: ADME, organism-based; set-up: dose 5 mg/kg, route oral; details: in vivo; outline: as §3
Mus musculus [11] = assay: Toxicity in mouse xenografted with human HT-29 cells assessed as body weight loss at 45 mg/kg, iv 1/time/week x 1 cycle relative to control; type: organism-based; details: in vivo
Outline: (§4)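 Mice bearing HT-29 xenografts given 45 mg/kg IV once weekly for one cycle. Efficacy expressed as tumour T/C (%) versus control; tolerability as percent body weight loss.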

[12] = Oral bioavailability in mouse at 5 mg/kg; type: ADME, organism-based; details: in vivo; outline: as §3
HT-29 [13] = assay: Antitumor activity against human HT-29 cells xenografted in mouse assessed as tumor growth inhibition at 45 mg/kg, iv 1/time/week x 1 cycle relative to control; type: functional; outline: as §4
Mus musculus [14] = assay: Bioavailability in mouse at 5 mg/kg, po; details: in vivo
[15] = Cmax in mouse at 1 mg/kg, iv; type: ADME, organism-based; set-up: dose 1 mg/kg, route intravenous; details: in vivo; outline: as §2
[16] = Clearance in mouse at 1 mg/kg, iv; type: ADME, organism-based; details: in vivo; outline: as §2
[17] = Volume of distribution at steady state in mouse at 1 mg/kg, iv; type: ADME, organism-based; details: in vivo, read-out: Vdss; outline: as §2
[18] = AUCextrapolated in mouse at 1 mg/kg, iv; type: ADME, organism-based; details: in vivo; outline: as §2
[19] = AUCextrapolated in mouse at 5 mg/kg, po; type: ADME, organism-based; details: in vivo; outline: as §3
[20] = Tmax in mouse at 5 mg/kg, po; type: ADME, organism-based; details: in vivo; outline: as §3
[21] = Half life in mouse at 5 mg/kg, po; type: ADME, organism-based; details: in vivo; outline: as §3

Cytochrome P450 3A4, sequence (P08684 whole entry): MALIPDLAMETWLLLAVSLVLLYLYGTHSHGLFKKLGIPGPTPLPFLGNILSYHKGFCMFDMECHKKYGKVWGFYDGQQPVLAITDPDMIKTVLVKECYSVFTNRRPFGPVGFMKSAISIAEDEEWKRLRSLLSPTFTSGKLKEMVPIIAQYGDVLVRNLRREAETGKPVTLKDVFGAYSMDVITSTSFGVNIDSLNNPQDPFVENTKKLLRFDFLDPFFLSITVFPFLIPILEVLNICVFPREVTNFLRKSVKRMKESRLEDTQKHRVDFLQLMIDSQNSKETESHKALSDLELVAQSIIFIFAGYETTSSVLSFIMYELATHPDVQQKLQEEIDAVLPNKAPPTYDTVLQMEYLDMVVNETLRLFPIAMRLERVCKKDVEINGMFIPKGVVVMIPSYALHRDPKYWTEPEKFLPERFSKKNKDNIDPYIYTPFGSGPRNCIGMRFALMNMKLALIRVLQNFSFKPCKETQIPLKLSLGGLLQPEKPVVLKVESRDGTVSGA
hERG (KCNH2), sequence (Q12809 whole entry): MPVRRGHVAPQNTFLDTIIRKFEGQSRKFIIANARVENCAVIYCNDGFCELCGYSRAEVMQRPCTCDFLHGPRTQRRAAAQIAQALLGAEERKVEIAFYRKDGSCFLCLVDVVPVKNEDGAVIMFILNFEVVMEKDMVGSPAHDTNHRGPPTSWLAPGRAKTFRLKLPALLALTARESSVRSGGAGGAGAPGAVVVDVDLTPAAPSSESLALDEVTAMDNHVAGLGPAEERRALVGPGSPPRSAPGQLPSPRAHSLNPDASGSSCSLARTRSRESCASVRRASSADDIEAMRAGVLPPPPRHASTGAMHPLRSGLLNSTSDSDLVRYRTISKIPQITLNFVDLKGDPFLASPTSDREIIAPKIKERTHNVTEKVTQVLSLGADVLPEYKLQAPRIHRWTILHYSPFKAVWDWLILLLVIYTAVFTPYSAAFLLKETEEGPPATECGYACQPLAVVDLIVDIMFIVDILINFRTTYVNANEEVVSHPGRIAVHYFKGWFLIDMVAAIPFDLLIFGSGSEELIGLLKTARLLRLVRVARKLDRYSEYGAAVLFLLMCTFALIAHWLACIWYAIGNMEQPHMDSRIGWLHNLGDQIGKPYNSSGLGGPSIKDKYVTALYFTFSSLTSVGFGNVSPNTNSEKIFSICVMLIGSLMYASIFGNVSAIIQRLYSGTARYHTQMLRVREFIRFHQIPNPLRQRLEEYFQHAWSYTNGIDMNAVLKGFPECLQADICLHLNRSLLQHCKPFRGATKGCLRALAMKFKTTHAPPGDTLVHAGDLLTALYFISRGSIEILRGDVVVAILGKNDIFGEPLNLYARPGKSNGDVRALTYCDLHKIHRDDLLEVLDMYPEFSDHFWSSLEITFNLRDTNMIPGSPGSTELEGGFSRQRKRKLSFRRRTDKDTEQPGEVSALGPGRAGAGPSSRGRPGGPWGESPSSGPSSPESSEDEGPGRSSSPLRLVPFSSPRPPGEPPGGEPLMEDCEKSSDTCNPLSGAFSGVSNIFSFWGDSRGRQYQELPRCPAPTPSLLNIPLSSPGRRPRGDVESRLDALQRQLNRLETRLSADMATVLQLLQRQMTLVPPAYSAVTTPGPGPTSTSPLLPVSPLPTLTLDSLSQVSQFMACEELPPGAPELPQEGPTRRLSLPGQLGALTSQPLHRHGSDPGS

pEC50 (HT-29 [1]): 7.70
Compound: CC[C@@H]1c2c(C(N)=O)ncn2-c2cnc(Nc3ccc(C(=O)NC4CCN(C)CC4)cc3OC)nc2N1C1CCCC1

pEC50 (HT-29 [1]): 9.00
pIC50 (Cytochrome P450 3A4): > 5.00
bioavailability [2]: 49%
clearance [3]: 28 mL/min/kg
pIC50 (Cytochrome P450 2C8): > 5.00
Compound: CC[C@@H]1c2c(C#N)ncn2-c2cnc(Nc3cc(F)c(C(=O)NC4CCN(C)CC4)cc3OC)nc2N1C1CCCC1

pEC50 (HT-29 [1]): 8.52
inhibition (INH) [4]: Not Active
Compound: CC[C@@H]1c2c(C#N)ncn2-c2cnc(Nc3cc(F)c(C(=O)NC4CCN(CC)CC4)cc3OC)nc2N1C(C)C
inhibition at 10 µM (hERG (KCNH2)): 37%

pEC50 (HT-29 [1]): 8.05
Compound: CCOC(=O)c1ncn2c1[C@@H](CC)N(C1CCCC1)c1nc(Nc3ccc(C(=O)NC4CCN(C)CC4)cc3OC)ncc1-2

pEC50 (HT-29 [1]): 8.52 to 8.57
pIC50 (Cytochrome P450 3A4): > 5.00
bioavailability [2]: 0%
clearance [3]: 76 mL/min/kg
Compound: CC[C@@H]1c2c(C#N)ncn2-c2cnc(Nc3ccc(C(=O)NC4CCN(C)CC4)cc3OC)nc2N1C1CCCC1

pEC50 (HT-29 [1]): 8.70
pIC50 (Cytochrome P450 3A4): > 5.00
pIC50 (Cytochrome P450 2C8): > 5.00
Compound: CC[C@@H]1c2c(C#N)ncn2-c2cnc(Nc3cc(F)c(C(=O)NC4CCN(C)CC4)cc3OC)nc2N1C1CCCCC1

pEC50 (HT-29 [1]): 7.00
Compound: CCNC(=O)c1ncn2c1[C@@H](CC)N(C1CCCC1)c1nc(Nc3ccc(C(=O)NC4CCN(C)CC4)cc3OC)ncc1-2

pEC50 (HT-29 [1]): 8.22
bioavailability [2]: 0.5%
inhibition (INH) [4]: Not Active
Compound: CC[C@@H]1c2c(C#N)ncn2-c2cnc(Nc3ccc(C(=O)NC4CCN(C)CC4)cc3OC)nc2N1C(C)C

pEC50 (HT-29 [1]): 8.52
inhibition (INH) [4]: Not Active
Compound: CC[C@@H]1c2c(C#N)ncn2-c2cnc(Nc3cc(F)c(C(=O)NC4CN(C)C4)cc3OC)nc2N1C(C)C

pEC50 (HT-29 [1]): 7.22
Compound: CC[C@@H]1c2c(C(=O)N(C)O)ncn2-c2cnc(Nc3ccc(C(=O)NC4CCN(C)CC4)cc3OC)nc2N1C1CCCC1

pEC50 (HT-29 [1]): 6.40
Compound: CC[C@@H]1c2c(C(=O)O)ncn2-c2cnc(Nc3ccc(C(=O)NC4CCN(C)CC4)cc3OC)nc2N1C1CCCC1

AUC(0-t) [5]: 713 ng·h/mL
MRT [6]: 6.5 h
pEC50 (HT-29 [1]): 7.66
bioavailability [2]: 100%
half-life [7]: 282 min
MRT [8]: 13 h
AUC(0-t) [9]: 3900 ng·h/mL
Cmax [10]: 354 ng/mL
bioavailability [12]: 101%
F (Mus musculus [14]): 100%
Cmax [15]: 258 ng/mL
clearance [16]: 22.7 mL/min/kg
Vd [17]: 8.9 L/kg
inhibition (INH) [4]: Not Active
AUC [18]: 1010 ng·h/mL
AUC [19]: 4590 ng·h/mL
Tmax [20]: 4 h
half-life [21]: 510 min
Compound: CC[C@@H]1c2c(C#N)ncn2-c2cnc(Nc3cc(F)c(C(=O)N[C@H]4CC[C@H](N5CCN(CC6CC6)CC5)CC4)cc3OC)nc2N1C(C)C
Activity (Mus musculus [11]): 5.5%
T/C (HT-29 [13]): 54.6%

pEC50 (HT-29 [1]): 7.52
Compound: CC[C@@H]1c2c(CO)ncn2-c2cnc(Nc3ccc(C(=O)NC4CCN(C)CC4)cc3OC)nc2N1C1CCCC1

pEC50 (HT-29 [1]): 8.40
bioavailability [2]: 47%
inhibition (INH) [4]: Not Active
Compound: CC[C@@H]1c2c(C#N)ncn2-c2cnc(Nc3cc(F)c(C(=O)NC4CCN(C)CC4)cc3OC)nc2N1C(C)C
